Measured values gathered from unrelated publications.
Lines come from different studies, so protocols differ.
Target: Serine/threonine-protein kinase 25 (STK25, Homo sapiens, UniProt O00506)

`CC1CCCN1c1nccc(-c2cnn3ncccc23)n1` (centres unmarked) gave a remaining binding of 100% (binding; 1 µM).
The inhibition of `CCOc1cc(-c2nncn2C)ccc1Nc1ncc2cc(C)nc(NCC(C)(C)C)c2n1` is reported as under 15% (enzyme activity; inhibitor; FRET; 1 µM).
For `Cc1ccc(C(=O)Nc2ccc(CN3CCN(C)CC3)c(C(F)(F)F)c2)cc1C#Cc1cnc2cccnn12`, the remaining activity was 98% (enzyme activity; inhibitor; 23.5 nM).
With `COc1cc(-c2cc(-c3ccc(N4CCNCC4)cc3)cnc2C)cc(OC)c1OC` the inhibition was 1% (enzyme activity; inhibitor; 0.1 µM).
The remaining signal of `COc1cc2ncnc(Nc3ccc(F)c(Cl)c3)c2cc1OCCCN1CCOCC1` is reported as 97.4% (cell-free assay; 0.5 µM).
The inhibition of `COc1cc2ncnc(Nc3ccc(Oc4ccccc4)c(C)c3C)c2cc1OC` is reported as 8% (enzyme activity; inhibitor; 1 µM).
`CC1(C)NC(=O)c2[nH]c3c(Cl)c(Cl)ccc3c2C1C#N` (centres unmarked) gave a ΔTm of 1.6 °C (thermal stability; DSF; 10 µM).
`C[C@@H]1CN(c2cc(-c3n[nH]c4ccc(OC5(C)CC5)cc34)ncn2)C[C@H](C)O1` has a remaining binding of 100% (cell-free assay; competition with immobilised ligand; 0.1 µM).
With `O=C(Nc1cnn(-c2csc(C(=O)NC3COC3)c2)c1)Nc1ccccc1Cl` the remaining activity was 106% (enzyme activity; inhibitor; 5 µM).
`Cc1ccc(NC(=O)c2ccc(C)c(C(F)(F)F)c2)cc1C#Cc1nn(C2CCC(O)CC2)c2ncnc(N)c12` (centres unmarked) has a remaining signal of 66% (cell-free assay; 10 µM).
`CO[C@@H](C)c1c(Nc2ccc([C@H](N(C)C(=O)C3CCS(=O)(=O)CC3)C(F)(F)F)cc2)cnc2cc(Cl)nn12` has a remaining binding of 87% (cell-free assay; competition with immobilised ligand; 1 µM).
`CCN(CC)CCNC(=O)c1c(C)[nH]c(/C=C2\C(=O)Nc3ccc(F)cc32)c1C` has a remaining signal of 76.1% (cell-free assay; 0.5 µM).
`CS(=O)(=O)N1CCCC(NC(=O)[C@H](CCC2CCCCC2)NC(=O)c2ccc(CNC(=O)c3cnc4ccccn34)cc2)C1` (some centres unmarked) gave a remaining binding of 100% (cell-free assay; competition with immobilised ligand; 0.1 µM).
`Cn1c2c(c3ccc(Cl)c(Cl)c31)C(C#N)C1(CCOCC1)NC2=O` (centres unmarked) gave a ΔTm of 0.4 °C (thermal stability; DSF; 10 µM).
The remaining binding of `O=C(Nc1ccc(Oc2ccc(F)cc2)cc1)N1CCc2ncccc2[C@H]1c1ccc(F)cc1` is reported as 100% (cell-free assay; competition with immobilised ligand; 1 µM).
`Cc1cc(NC(=O)c2cccc3cc(-c4cccc5[nH]nc(N)c45)ccc23)ccc1F` gave an activity vs control of 92% (enzyme activity; inhibitor; 0.1 µM).
With `c1ccc(CNc2nc(N3CCOc4ccccc43)nc3c2CCCC3)cc1` the inhibition was 34.6% (target engagement in cells; inhibitor; chemoproteomics; 20 mM).
With `CC(C)(C)c1nc2c(s1)c1nc(N)ncc1c1ccc(NS(=O)(=O)c3c(F)cccc3F)c(F)c12` the remaining activity was 57% (enzyme activity; inhibitor; radiometric; 1 µM).
`COc1cc(-c2cn(C3CCc4ccccc4N(CC(F)(F)F)C3=O)nn2)ccc1-n1ccc(C)n1` (centres unmarked) has a remaining binding of 100% (cell-free assay; competition with immobilised ligand; 1 µM).
With `COc1cc(Cl)c(C(=O)N[C@@H](CN[C@H]2CC[C@@H](N)CC2)Cc2ccc(C#N)cc2)cc1-c1ccc(CN[C@H](C)c2ccc(C)cc2)o1` the remaining activity was 104% (enzyme activity; inhibitor; 1 µM).
`CC(=O)c1c(NS(C)(=O)=O)c2cc(-c3ccc(Cl)cc3)c(-c3ccc(Cl)cc3Cl)nc2n(C)c1=O` has a remaining binding of 100% (cell-free assay; competition with immobilised ligand; 1 µM).
`Cn1cncc1C1=CN(c2ncnc3[nH]cnc23)CCS1` has an inhibition of 13.5% (enzyme activity; inhibitor; radiometric; 50 nM).
The remaining binding of `COc1ccc2c(O[C@@H]3C[C@H]4C(=O)N[C@]5(C(=O)O)CC5/C=C\CCCCC[C@H](NC(=O)OC5CCCC5)C(=O)N4C3)cc(-c3csc(NC(=O)C(C)C)n3)nc2c1C` (some centres unmarked) is reported as 100% (cell-free assay; competition with immobilised ligand; 1 µM).
`C#Cc1cccc(Nc2ncnc3cc(OCCOC)c(OCCOC)cc23)c1` has a remaining signal of 99.4% (cell-free assay; 0.5 µM).
With `CNC(=O)c1ccc(Nc2ncc(C(F)(F)F)c(NCc3nccnc3N(C)S(C)(=O)=O)n2)cc1` the remaining binding was 85% (cell-free assay; competition with immobilised ligand; 0.1 µM).
`Cn1c2c(c3ccc(Cl)c(Cl)c31)C(C#N)C(C)(C)NC2=O` (centres unmarked) gave a ΔTm of 1.2 °C (thermal stability; DSF; 10 µM).
